Measurements pooled from the literature.
Lines come from different studies, so protocols differ.
Target: Serine/threonine-protein kinase Nek3 (NEK3, Homo sapiens, UniProt P51956)
Sequence (P51956 1-506, as in one of the studies): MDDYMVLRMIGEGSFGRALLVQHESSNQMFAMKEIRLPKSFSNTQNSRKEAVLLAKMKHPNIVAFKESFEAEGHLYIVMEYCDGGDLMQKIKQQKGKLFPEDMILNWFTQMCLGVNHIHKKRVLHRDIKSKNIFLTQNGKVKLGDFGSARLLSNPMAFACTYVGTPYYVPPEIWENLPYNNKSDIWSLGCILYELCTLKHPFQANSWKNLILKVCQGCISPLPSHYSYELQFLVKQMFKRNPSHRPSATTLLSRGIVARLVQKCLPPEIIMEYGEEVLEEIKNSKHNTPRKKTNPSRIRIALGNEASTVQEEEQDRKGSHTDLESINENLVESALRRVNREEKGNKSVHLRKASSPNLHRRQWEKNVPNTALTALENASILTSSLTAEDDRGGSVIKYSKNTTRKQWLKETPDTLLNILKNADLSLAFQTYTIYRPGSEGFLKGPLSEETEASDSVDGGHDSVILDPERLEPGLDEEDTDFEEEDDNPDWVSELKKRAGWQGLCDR

Compound	assay	setting	remaining binding
CN(C)c1nccc(-c2cnc3ncccn23)n1	binding	1 µM	100%
O=C(O)[C@H]1[C@H](Cn2nnc3ccccc3c2=O)CC[C@@H]1C(=O)c1ccc(OCCC2CCOCC2)cc1	cell-free assay, competition with immobilised ligand	1 µM	86%
O=C(NCC1CCOCC1)c1n[nH]cc1NC(=O)c1c(F)cccc1F	binding, competition with immobilised ligand	1 µM	66%
O=C(c1ccc(Nc2ncc(Cl)c(-c3cc4ccccc4s3)n2)cc1)N1CCC(N2CCCC2)CC1	binding, competition with immobilised ligand	1 µM	1.3%
COc1ncc2cc3ccccc3nc2c1C#N	cell-free assay, competition with immobilised ligand	5 µM	100%
FC(F)(F)Oc1cccc(-c2cnc3ccc(-c4ccncc4)nn23)c1	cell-free assay, competition with immobilised ligand	5 µM	73%
O=C(NCCCN1CCOCC1)c1ccc(Nc2ncc(Cl)c(-c3ccc(Cl)s3)n2)cc1	binding, competition with immobilised ligand	1 µM	0.5%
C[C@H]1CCN(c2nccc(-c3cnn4ncccc34)n2)C1	binding	1 µM	70%
COc1cnc(Nc2cccc(S(N)(=O)=O)c2)nc1N1CCN(c2ccccc2)CC1	binding, competition with immobilised ligand	1 µM	74%
O=C(c1ccc(Nc2nccc(-c3cc4ccccc4s3)n2)cc1)N1CCC(N2CCCC2)CC1	binding, competition with immobilised ligand	1 µM	5.4%
CCCOc1ccc([C@@H]2[C@@H](C(=O)O)[C@H](c3ccc4c(c3)OCO4)CN2CC(=O)Nc2c(CC)cccc2CC)cc1	cell-free assay, competition with immobilised ligand	1 µM	100%
Nc1ncc2c(n1)-c1c([nH]c3ccc(C#CC4CC4)cc13)CCCC2	binding, competition with immobilised ligand	1 µM	78%
COc1cc(-c2cn(C3CCc4ccccc4N(CC(F)(F)F)C3=O)nn2)ccc1-n1ccc(C)n1 (stereo not drawn)	cell-free assay, competition with immobilised ligand	1 µM	100%
c1cnn2ncc(-c3ccnc(N4CCC45COC5)n3)c2c1	binding	1 µM	64%
COc1cnc(Nc2cccc(S(N)(=O)=O)c2)nc1N1CCN(c2ccccc2)C(=O)C1	binding, competition with immobilised ligand	1 µM	30%
CN(C)c1nccc(-c2cnn3ncccc23)n1	binding	1 µM	100%
CN(C(=O)c1ccccc1)c1cc(N(C)c2ccc3c(c2)CCc2ccc(C(=O)NCCN4CCOCC4)cc2C3=O)ccc1F	cell-free assay, competition with immobilised ligand	1 µM	99%
N[C@H]1CCN(c2nccc(-c3cnn4ncccc34)n2)C1	binding	1 µM	100%
CC(C)CC(=O)N1CCc2nc(-c3ccc(Br)cc3)nc(N(C)Cc3ccccc3)c2C1	cell-free assay, competition with immobilised ligand	0.1 µM	100%
CN(C)c1ncc(F)c(-c2cnn3ncccc23)n1	binding	1 µM	70%
c1ccc(N2CCN(Cc3nc4ccccc4[nH]3)CC2)nc1	binding, competition with immobilised ligand	1 µM	100%
